Consider nine compounds from ChEMBL document CHEMBL4680098, “Next-Generation Reduction Sensitive Lipid Conjugates of Tenofovir: Antiviral Activity and Mechanism of Release” (J Med Chem, 2016).

Where a name gives a salt, the structure may show the parent alone.

Series [1] deals with Human immunodeficiency virus 1. As to the kind of experiment: Antiviral activity against HIV1 infected in human PBMC assessed as reduction in viral replication incubated for 7 days by radioactive incorporation polymerization assay based reverse transcriptase activity detection method. The series is classed as functional, organism-based. As to conditions: Human immunodeficiency virus 1, PBMC, 168 h. In a few lines:
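Fresh donor PBMCs (HIV/HBV negative) were isolated on Ficoll-Hypaque and stimulated 48-72 hr with PHA-P. They were then kept in RPMI 1640 with 15% FBS and IL-2, and used 72 hr after stimulation at 1×10^6 cells/ml. Compounds were tested up to 100 μM in five serial logarithmic dilutions. Infection used 50-150 TCID₅₀ per well (MOI ~0.002), in triplicate, with supernatant RT activity read at day 7.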

The nature of series [2]: Therapeutic index, ratio of CC50 for uninfected human PBMC to EC50 for HIV1 infected in human PBMC. The class given is toxicity. Conditions: PBMC (uninfected for CC50, HIV-1 infected for EC50).
Series [3] can be described thus: Aqueous solubility of compound. The series is classed as physicochemical. Conditions: buffer.
The next series concerns HepG2. As to the kind of experiment: (§1) Cytotoxicity in uninfected human hepG2 assessed as reduction in cell viability by XTT assay. The class given is cell-based. As to conditions: hepg2. In a few lines: (§2)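 Uninfected cells were plated and treated as in the anti-HBV plate: six ten-fold compound dilutions, 6 days at 37°C in 5% CO₂, medium renewed day 3. The monolayer was stained with XTT on day 6 and read at 450/650 nm, in triplicate.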
On the technique in general: Tetrazolium assays rely on reduction of a dye to a coloured formazan, in cell work by metabolically active cells.

Another series deals with Hepatitis B virus. Put plainly: Antiviral activity against HBV infected in human HepG2 assessed as reduction in viral replication incubated for 6 days by real time Q-PCR analysis. The series is classed as functional, organism-based. Conditions: HepG2, 144 h. In a few lines: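 Cells seeded at 1x10⁴/well, held 24 h at 37°C in 5% CO₂. Six ten-fold serial compound dilutions in RPMI1640 with 10% FBS were added in triplicate; medium-only wells served as virus controls. Cultured 6 days; medium with compound renewed on day 3. Day-6 supernatant diluted in buffer containing 40 μg/ml sheared salmon sperm DNA, boiled 15 min, then qPCR; HBV DNA copies interpolated from standard curve.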

A short description of series [4]: Cytotoxicity in uninfected human PBMC assessed as reduction in cell viability by XTT assay. The series is classed as tissue-based. The essentials: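 Fresh HIV/HBV-negative human PBMCs isolated by Ficoll-Hypaque and stimulated 48-72 h with 2 µg/mL PHA-P, then kept in RPMI 1640 with 15% FBS and IL-2. Plates were set up as for the anti-HIV assay but without virus, with compound up to 100 μM in log dilutions, for 7 days. Viability read by XTT at 450/650 nm, in triplicate.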

Series [5] in a line: Retention time in PBS buffer at pH 7.4 using compound 6 by LC-MS analysis. The class given is physicochemical.
Series [6] in a line: as §1. The series is classed as cell-based. Conditions: uninfected HepG2 cells. The essentials: as §2
Series [7] is described as follows: Therapeutic index, ratio of CC50 for uninfected human HepG2 cells to EC50 for HBV infected in human HepG2 cells. The series is classed as toxicity, cell-based.
Series [8] in a line: Stability in pH 11.56 buffer assessed as compound decomposition measured up to 350 mins at 37 degC by LC-MS analysis. The series is classed as physicochemical. As to conditions: pH 11.56, 350 min.
Series [9] can be described thus: Stability in pH 9.2 buffer assessed as compound decomposition measured up to 350 mins at 37 degC by LC-MS analysis. The class given is physicochemical. Conditions: pH 9.2, 350 min.
Series [10] can be described thus: Stability in pH 2.0 buffer assessed as compound decomposition measured up to 350 mins at 37 degC by LC-MS analysis. The series is classed as physicochemical. Conditions: pH 2, 350 min.
Series [11] can be described thus: Stability in PBS buffer at pH 7.4 assessed as compound decomposition by LC-MS analysis. The class given is physicochemical. In a few lines:
(§3)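 Freshly prepared buffer (3.0 ml) was equilibrated at 37.4 ± 0.2 °C with DTT at ~0.1 M and stirred 10 min. Compound stock in water/MeOH was then added. Aliquots were taken from 0 min to 24 h, with shorter intervals where needed, diluted to 1025 µL with H₂O/MeOH/HCOOH (75:25:0.1) and analysed by LC-MS.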

A short description of series [12]: Stability in aqueous carbonate/bicarbonate buffer at pH 9.19 assessed as compound decomposition by LC-MS analysis. The series is classed as physicochemical. In a few lines:
as §3

A short description of series [13]: Stability in aqueous carbonate/bicarbonate buffer at pH 10.16 assessed as compound decomposition measured within 8 mins by LC-MS analysis. The series is classed as physicochemical. Conditions: read-out: Drug degradation. The essentials:
as §3

A short description of series [14]: Stability in glycine/HCl buffer at pH 2.0 assessed as compound decomposition by LC-MS analysis. The class given is physicochemical. The essentials:
as §3

The term EC50 denotes the concentration at which the effect is half-maximal. A word on the CC50: it is the concentration at which the toxic effect on the cells reaches its halfway point. On to `CCCCCCCCCCCCCCCCSSCCOP(=O)(O)CO[C@H](C)Cn1cnc2c(N)ncnc21`, for which the EC50 in series [1] was 0.00065 µM; in the series on Hepatitis B virus, 0.02 µM. In [2], the selectivity ratio was 22000. In addition, the solubility result in series [3] was “Insoluble”. In the series on HepG2, the CC50 is more than 25 µM.

In the case of `CCCCCCCCCCCCCCCCSSc1ccccc1COP(=O)(O)CO[C@H](C)Cn1cnc2c(N)ncnc21`, the CC50 with HepG2 was found to be 17.5 µM; in series [4] (pbmc) it was 17.2 µM. In addition, the EC50 in the series on Hepatitis B virus came out at 4.48 µM.

As to `C[C@H](Cn1cnc2c(N)ncnc21)OCP(=O)(O)O` [TENOFOVIR ANHYDROUS], in series [1], the EC50 was 0.32 µM. Besides, the CC50 in [4] (pbmc) is more than 100 µM. Also, the Retention_time in [5] is on record as 0.66 min.

Turning to `CCCCCCCCCCCCSSCCCCCCOP(=O)(O)CO[C@H](C)Cn1cnc2c(N)ncnc21`, the EC50 came to 0.007 µM in series [1] and 1.05 µM in the series with Hepatitis B virus. Also, the selectivity ratio is more than 7000 in series [2] and more than 47 in [7]. Further, the CC50 in [6] and in [4] (uninfected PBMC) was more than 50 µM throughout.

For the compound `C[C@H](Cn1cnc2c(N)ncnc21)OCP(=O)(O)OCCCCS`, the Stabilty entry in [8], in series [9] and in [10] was “Stable” throughout. The CC50 (in the series on HepG2; in series [4] (pbmc)) was more than 100 µM throughout. The EC50 in the series on Hepatitis B virus was more than 100 µM.

As to `C[C@H](Cn1cnc2c(N)ncnc21)OCP(=O)(O)OCCS`, the CC50 (with HepG2; in series [4] (pbmc)) was more than 100 µM in each case. Also, the Stabilty result in series [11] is given as “Stable”; in series [12] it was “Unstable”; in series [14], “Stable”. Further, the EC50 in the series on Hepatitis B virus was determined as 41.9 µM. Further, in series [13], the degraded at 8 min came to 100%.

With `CCCCCCCCCCCCCCCCSSCCCCOP(=O)(O)CO[C@H](C)Cn1cnc2c(N)ncnc21`, the EC50 in series [1] is less than 0.0005 µM; in the series with Hepatitis B virus, 0.248 µM. In [2], the selectivity ratio was more than 100000. Moreover, the solubility result in series [3] is on record as “Insoluble”. For the same compound, the CC50 (with HepG2; in [4] (pbmc)) was more than 50 µM in each case.

`CCCCCCCCCCCCCCCCSSCc1ccccc1COP(=O)(O)CO[C@H](C)Cn1cnc2c(N)ncnc21`: the EC50 in [1] was less than 0.0005 µM; with Hepatitis B virus it was 0.152 µM. In addition, the figures for the CC50 (in the series with HepG2; in [4] (pbmc)) were 32.5 µM and 15.9 µM, respectively. Further, the selectivity ratio in [7] is 214.

Turning to `CC(C)OC(=O)OCOP(=O)(CO[C@H](C)Cn1cnc2c(N)ncnc21)OCOC(=O)OC(C)C` [TENOFOVIR DISOPROXIL FUMARATE], the EC50 was 0.0045 µM in series [1] and 0.34 µM in the series with Hepatitis B virus. Moreover, the selectivity ratio in [2] amounted to 9500; in series [7] it was 190. The CC50 in the series on HepG2 is 64.5 µM.
